Among the data in ChEMBL document CHEMBL3769358, “Arylboronic acids as dual-action FAAH and TRPV1 ligands” (Bioorg Med Chem Lett, 2016) are Efficacy, IC50 and EC50 values, retold here.

Assay [1] addresses T1, Transient receptor potential cation channel subfamily V member 1 (Homo sapiens, UniProt Q8NER1). Description: Agonist activity at recombinant human TRPV1 channel expressed in HEK293 cells assessed as increase in intracellular Ca2+ concentration by Fluo-4-AM dye based spectrofluorimetry relative to ionomycin. It is filed as cell-based. In short, it runs like this: (§1)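 HEK293 cells stably expressing human TRPV1, grown in MEM with non-essential amino acids, 10% FBS and 2 mM glutamine at 37 °C, 5% CO2. Cells loaded 1 h at room temperature with Fluo-4-AM (4 µM), washed into Tyrode's buffer pH 7.4, about 100,000 cells per stirred cuvette. Fluorescence (ex 488/em 516 nm) read at 25 °C. Efficacy normalised to 4 µM ionomycin, with wild-type HEK293 response subtracted when significant. EC50 from GraphPad; n = 4.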

In assay [2] the target is T2, Fatty-acid amide hydrolase 1 (Rattus norvegicus, UniProt P97612).
T2 sequence (P97612 whole entry): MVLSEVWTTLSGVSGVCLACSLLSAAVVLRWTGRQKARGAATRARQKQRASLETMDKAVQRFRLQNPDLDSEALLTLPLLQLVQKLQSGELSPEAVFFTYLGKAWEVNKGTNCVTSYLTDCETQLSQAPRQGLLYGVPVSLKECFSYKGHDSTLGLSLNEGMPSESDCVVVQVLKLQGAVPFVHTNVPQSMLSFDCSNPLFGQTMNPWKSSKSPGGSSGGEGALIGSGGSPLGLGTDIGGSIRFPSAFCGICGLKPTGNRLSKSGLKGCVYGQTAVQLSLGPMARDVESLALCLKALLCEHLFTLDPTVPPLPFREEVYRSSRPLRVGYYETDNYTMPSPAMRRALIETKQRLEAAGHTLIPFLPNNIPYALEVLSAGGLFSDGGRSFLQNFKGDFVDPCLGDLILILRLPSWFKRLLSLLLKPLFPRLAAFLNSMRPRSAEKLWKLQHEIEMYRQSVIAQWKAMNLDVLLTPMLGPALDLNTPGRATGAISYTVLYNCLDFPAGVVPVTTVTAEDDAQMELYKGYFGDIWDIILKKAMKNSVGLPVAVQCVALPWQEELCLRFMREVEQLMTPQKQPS
Description: Inhibition of rat brain FAAH assessed as hydrolysis of [14C]AEA to [14C]Ethanolamine incubated for 30 mins by scintillation counting method.

Assay [3] deals with T1, Transient receptor potential cation channel subfamily V member 1. Description: Antagonist activity at recombinant human TRPV1 channel expressed in HEK293 cells assessed as inhibition of capsiacin-induced Ca2+ flux preincubated for 5 mins followed by capsiacin challenge by Fluo-4-AM dye based spectrofluorimetry. It is filed as cell-based. In short, it runs like this:
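Fluo-4-loaded HEK293 cells stably expressing human TRPV1, in Tyrode's buffer pH 7.4, read at 25 °C (ex 488/em 516 nm). Test compound added to the cuvette 5 min before 0.1 µM capsaicin. IC50 taken as half-maximal inhibition of capsaicin-induced [Ca2+]i rise, calculated in GraphPad; mean of n = 4.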
On the technique in general: Calcium assays in cells follow changes in intracellular calcium, usually with a dye or a luminescent sensor.

The target is the same in assay [4]. Description: Agonist activity at recombinant human TRPV1 channel expressed in HEK293 cells assessed as increase in intracellular Ca2+ concentration by Fluo-4-AM dye based spectrofluorimetry. The class given is cell-based. In short, it runs like this:
as §1

The target is the same in assay [5]. Briefly: Antagonist activity at recombinant human TRPV1 channel expressed in HEK293 cells assessed as inhibition of capsiacin-induced Ca2+ flux by Fluo-4 dye based spectrofluorimetry assay.

T1 sequence (Q8NER1 whole entry): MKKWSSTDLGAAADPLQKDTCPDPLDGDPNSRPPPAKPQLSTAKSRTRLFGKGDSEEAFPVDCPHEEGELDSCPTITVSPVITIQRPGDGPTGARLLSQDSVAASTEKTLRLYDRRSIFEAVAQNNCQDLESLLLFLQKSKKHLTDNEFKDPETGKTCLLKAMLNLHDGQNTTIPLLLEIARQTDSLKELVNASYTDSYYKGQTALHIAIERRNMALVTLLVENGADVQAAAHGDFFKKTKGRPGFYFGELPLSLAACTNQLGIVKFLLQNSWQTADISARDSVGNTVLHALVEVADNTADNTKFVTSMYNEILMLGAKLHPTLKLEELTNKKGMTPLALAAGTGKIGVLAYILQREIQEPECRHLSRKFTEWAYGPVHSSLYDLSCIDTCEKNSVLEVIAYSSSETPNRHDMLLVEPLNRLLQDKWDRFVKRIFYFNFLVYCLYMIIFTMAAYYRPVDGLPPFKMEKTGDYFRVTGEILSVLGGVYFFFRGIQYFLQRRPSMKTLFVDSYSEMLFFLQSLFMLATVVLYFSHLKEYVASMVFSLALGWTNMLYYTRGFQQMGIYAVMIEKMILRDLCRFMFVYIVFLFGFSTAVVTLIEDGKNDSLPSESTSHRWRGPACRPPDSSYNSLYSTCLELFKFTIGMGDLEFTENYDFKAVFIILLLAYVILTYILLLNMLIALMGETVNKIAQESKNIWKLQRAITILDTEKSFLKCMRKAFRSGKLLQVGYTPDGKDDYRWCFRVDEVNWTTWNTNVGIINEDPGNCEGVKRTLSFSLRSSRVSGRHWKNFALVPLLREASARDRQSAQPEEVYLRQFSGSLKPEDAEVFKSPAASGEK

As usually defined, the IC50 is the concentration that inhibits the measured activity by half. Usually EC50 stands for the concentration giving half of the maximal effect. Consider `O=C(NCc1ccc(B(O)O)cc1)c1ccc(-c2ccccc2)cc1`, for which, in assay [1], the Efficacy is 22%. The half-maximal inhibitory concentration (IC50) in assay [2] is 330 nM; in assay [3], 7110 nM. For the same compound, in assay [4], the half-maximal effective concentration (EC50) turned out to be 4230 nM.

Turning to `O=C(/C=C/c1ccc(Cl)cc1)Nc1ccc(B(O)O)cc1`, the Efficacy in assay [1] was under 10%. Besides, the results for the IC50 in assay [2] and in assay [3] were 560 nM and 1390 nM, respectively.

In the case of `O=C(NCCc1ccc(O)cc1)c1ccc(B(O)O)cc1`, in assay [1], the Efficacy is under 10%. In addition, the IC50 in assay [2] and in assay [3] was over 10000 nM throughout.

Regarding `O=C(Nc1ccc(-c2ccccc2)cc1)c1ccc(B(O)O)cc1`, in assay [1], the Efficacy stood at 12.5%. Besides, the results for the IC50 in assay [2] and in assay [3] were 150 nM and over 10000 nM, respectively. For the same compound, the EC50 in assay [4] amounted to 3970 nM.

For the compound `O=C(CCCCCc1ccccc1)NCc1ccc(B(O)O)cc1`, the Efficacy in assay [1] was 41.1%. In addition, the figures for the half-inhibitory concentration (IC50) in assay [2] and in assay [3] were 1080 nM and 2890 nM, respectively. For the same compound, the EC50 in assay [4] stood at 1530 nM.

For `CC(C)(C)c1ccc(NC(=O)c2ccc(B(O)O)cc2)cc1`, in assay [1], the Efficacy was under 10%. For the same compound, the IC50 is 5500 nM in assay [2] and 750 nM in assay [3].

In the case of `O=C(Cc1ccccc1)NCCCCCCCc1ccccc1`, the Efficacy in assay [1] was 54.6%. Moreover, the IC50 in assay [2] was over 10000 nM; in assay [3], 1210 nM. In addition, in assay [4], the EC50 came to 660 nM.

Turning to `OB(O)c1ccc(-c2ccccc2)cc1` [BIPHENYLBORONIC ACID], the Efficacy in assay [1] was under 10%. For the same compound, the IC50 in assay [2] is 790 nM; in assay [3] it was over 10000 nM.

For the compound `O=C(Cc1ccc(B(O)O)cc1)NCCCCCc1ccccc1`, the Efficacy in assay [1] was found to be 62.8%. Moreover, the IC50 in assay [2] was 630 nM; in assay [3], 2530 nM. Also, the EC50 in assay [4] came to 2250 nM.

As for `CC(C)(C)c1ccc(NC(=O)Nc2ccc(B(O)O)cc2)cc1`, in assay [1], the Efficacy is under 10%. Besides, the IC50 is over 10000 nM in assay [2] and 1950 nM in assay [3].

On to `O=C(Cc1ccc(B(O)O)cc1)NCCCCCCCc1ccccc1`, for which the Efficacy in assay [1] was found to be 52.5%. Also, the IC50 in assay [2] is 250 nM; in assay [3], 370 nM. Besides, the concentration giving a half-maximal response (EC50) in assay [4] is 370 nM.

For the compound `O=C(Cc1ccc(-c2ccccc2)cc1)Nc1ccc(B(O)O)cc1`, the Efficacy in assay [1] is under 10%. In addition, the IC50 in assay [2] and in assay [3] was over 10000 nM each time.

For the compound `O=C(NCc1ccc(-c2ccccc2)cc1)c1ccc(B(O)O)cc1`, the Efficacy in assay [1] is under 10%. Besides, the figures for the IC50 in assay [2] and in assay [3] were 1860 nM and over 10000 nM, respectively.

For `O=C(CCCCCCCc1ccccc1)Nc1ccc(B(O)O)cc1`, the Efficacy in assay [1] was under 10%. The IC50 in assay [2] was 390 nM; in assay [3] it was over 10000 nM.

`O=C(/C=C/c1ccc(Cl)cc1)NCc1ccc(B(O)O)cc1`: the Efficacy in assay [1] is under 10%. Moreover, the 50% inhibitory concentration (IC50) was 1510 nM in assay [2] and over 10000 nM in assay [3].

`O=C(/C=C/c1ccc(Cl)cc1)Nc1cccc(B(O)O)c1`: in assay [1], the Efficacy was under 10%. For the same compound, the values for the IC50 in assay [2] and in assay [3] were over 10000 nM and 41 nM, respectively.

As for `O=C(NCCCCc1ccccc1)c1ccc(B(O)O)cc1`, in assay [1], the Efficacy was under 10%. Moreover, the IC50 was 580 nM in assay [2] and over 10000 nM in assay [3].

For the compound `O=C(CCCCCCCc1ccccc1)NCc1ccc(B(O)O)cc1`, the Efficacy in assay [1] turned out to be 54.7%. Moreover, the IC50 in assay [2] was 470 nM; in assay [3], 500 nM. Also, in assay [4], the concentration giving a half-maximal response (EC50) is 1000 nM.

Consider `O=C(CCCCCc1ccccc1)Nc1ccc(B(O)O)cc1`, for which, in assay [1], the Efficacy is under 10%. In addition, the IC50 in assay [2] is 570 nM; in assay [3], over 10000 nM.

Consider `CCCCCCCC/C=C\CCCCCCCC(=O)NCc1ccc(B(O)O)c(OC)c1`, for which the Efficacy in assay [1] was 49.2%. The values for the concentration for half-maximal inhibition (IC50) in assay [2] and in assay [3] were over 10000 nM and 32 nM, respectively. Moreover, the EC50 in assay [4] amounted to 20 nM.

As for `COc1cc(CNC(=O)Nc2ccc(C(C)(C)C)cc2)ccc1B(O)O`, the Efficacy in assay [1] is under 10%. For the same compound, the results for the IC50 in assay [2] and in assay [3] were 4280 nM and 8110 nM, respectively.

Regarding `O=C(Oc1ccc(C(F)(F)F)cc1)N1CCN(c2ncccc2C(F)(F)F)CC1`, the Efficacy in assay [1] was under 10%.

In the case of `COc1cc(CNC(=O)CCCCCCCc2ccccc2)ccc1B(O)O`, the Efficacy in assay [1] was 62.5%. In addition, the IC50 in assay [2] amounted to 1770 nM; in assay [3], 34 nM. Moreover, the EC50 in assay [4] is 51 nM.

In the case of `COc1cc(CNC(=O)CCCCCc2ccccc2)ccc1B(O)O`, in assay [1], the Efficacy is 59.3%. Besides, the IC50 was found to be 1320 nM in assay [2] and 1530 nM in assay [3]. For the same compound, in assay [4], the EC50 was 1460 nM.

Regarding `CCCCCCCCCc1ccc(B(O)O)cc1`, the Efficacy in assay [1] is under 10%. For the same compound, the IC50 in assay [2] was 2920 nM; in assay [3], over 10000 nM.

As for `O=C(NCc1ccccc1)c1ccc(B(O)O)cc1`, the Efficacy in assay [1] is under 10%. In addition, the IC50 was 2870 nM in assay [2] and over 10000 nM in assay [3].

In the case of `COc1cccc(NC(=O)/C=C/c2ccc(Cl)cc2)c1`, the IC50 is 270 nM in assay [5], over 10000 nM in assay [2] and 190 nM in assay [3]. For the same compound, the Efficacy in assay [1] is under 10%.

In the case of `CC(C)(C)c1ccc(NC(=O)NCc2ccc(B(O)O)cc2)cc1`, the Efficacy in assay [1] is under 10%. Also, the IC50 in assay [2] is 1990 nM; in assay [3], 4130 nM.

On to `CCCCC/C=C\C/C=C\C/C=C\C/C=C\CCCC(=O)NCCc1c[nH]c2ccc(O)cc12`, for which the Efficacy in assay [1] is under 10%.

As to `CC(C)(C)c1ccc(C(=O)Nc2ccc(B(O)O)cc2)cc1`, the Efficacy in assay [1] was found to be 39.3%. Further, the IC50 in assay [2] is over 10000 nM; in assay [3] it was 780 nM. Also, the EC50 in assay [4] was 520 nM.

As for `CC(C)(C)c1ccc(NC(=O)Cc2ccc(B(O)O)cc2)cc1`, the Efficacy in assay [1] was under 10%. Besides, the IC50 in assay [2] and in assay [3] was over 10000 nM in each case.

On to `O=C(CCc1ccccc1)NCc1ccc(B(O)O)cc1`, for which, in assay [1], the Efficacy stood at 60.2%. Further, the IC50 is over 10000 nM in assay [2] and 230 nM in assay [3]. Moreover, the concentration giving a half-maximal response (EC50) in assay [4] stood at 320 nM.

For the compound `O=C(Cc1ccc(B(O)O)cc1)NCc1ccccc1`, the Efficacy in assay [1] was under 10%. Besides, the IC50 in assay [2] and in assay [3] was over 10000 nM throughout.

As to `O=C(NCCCCCc1ccccc1)c1ccc(B(O)O)cc1`, the Efficacy in assay [1] was under 10%. Also, the figures for the IC50 in assay [2] and in assay [3] were 180 nM and over 10000 nM, respectively.

Regarding `O=C(Cc1ccc(B(O)O)cc1)NCc1ccc(-c2ccccc2)cc1`, in assay [1], the Efficacy was 27.4%. In addition, the figures for the half-inhibitory concentration (IC50) in assay [2] and in assay [3] were 280 nM and 5530 nM, respectively. Further, in assay [4], the EC50 was determined as 310 nM.

Turning to `O=C(Cc1ccc(O)cc1)NCCCCCCCc1ccccc1`, the Efficacy in assay [1] was determined as 64.7%. The IC50 in assay [3] came to 260 nM. Besides, in assay [4], the EC50 is 170 nM.

As for `CCCCCCCC/C=C\CCCCCCCC(=O)NCc1ccc(B(O)O)cc1`, the Efficacy in assay [1] was found to be 42.2%. In addition, the IC50 in assay [2] was over 10000 nM; in assay [3], 47 nM. In assay [4], the EC50 stood at 22 nM.

Regarding `O=C(Cc1ccc(B(O)O)cc1)NCCCCc1ccccc1`, the Efficacy in assay [1] turned out to be 44.9%. In addition, the figures for the IC50 in assay [2] and in assay [3] were 1170 nM and 2190 nM, respectively. Further, the 50% effective concentration (EC50) in assay [4] came out at 1990 nM.
